Assay results taken from ChEMBL document CHEMBL3860041, “Synthesis, biological evaluation and molecular modeling study of some new methoxylated 2-benzylthio-quinazoline-4(3H)-ones as nonclassical antifolates” (Bioorg Med Chem Lett, 2016).

Key:
Cancer cell lines [1] = assay: Potency index, ratio of 5-fluorouracil GI50 to compound GI50 for human colon cancer cells; type: functional
In short: (§1)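 GI50 for each cell line came from NCI panel testing over a 5-log dose range, with 5-fluorouracil tested alongside as the reference drug. The index relates the 5-fluorouracil GI50 to the compound GI50 within each tumour subpanel.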

[2] = Growth inhibition of human OVCAR4 cells at 10 uM after 48 hrs by SRB assay relative to control; type: functional; conditions: OVCAR-4, 48 h, read-out: GI
In short: (§2)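 NCI 60-cell-line panel, nine tumor subpanels; compounds tested at a single dose of 10 μM in the primary screen.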

[3] = Growth inhibition of human SF268 cells at 10 uM after 48 hrs by SRB assay relative to control; type: functional; conditions: SF-268, 48 h, read-out: GI; in short: as §2
[4] = Growth inhibition of human PC3 cells at 10 uM after 48 hrs by SRB assay relative to control; type: functional; conditions: PC-3, 48 h, read-out: GI; in short: as §2
[5] = Growth inhibition of human HCC2998 cells at 10 uM after 48 hrs by SRB assay relative to control; type: functional; conditions: HCC 2998, 48 h, read-out: GI; in short: as §2
Cancer cell lines [6] = assay: Potency index, ratio of 5-fluorouracil GI50 to compound GI50 for human ovarian cancer cells; type: functional; in short: as §1
[7] = Growth inhibition of human SW620 cells at 10 uM after 48 hrs by SRB assay relative to control; type: functional; conditions: SW-620, 48 h, read-out: GI
In short: (§3)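 Primary screen across the full NCI 60 human tumour cell line panel, which covers nine tumour subpanels. A single dose of 10 μM was applied to each line, and growth was recorded for each cell line.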

[8] = Growth inhibition of human CNS cancer cells after 48 hrs by SRB assay; type: functional; conditions: Cancer cell lines
In short: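 Five-log dose range against NCI tumor cell lines, monitoring GI50, TGI and LC50 for each cell line; MG-MID values derived across the panel; 5-fluorouracil positive control.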

[9] = Growth inhibition of human leukemia cells after 48 hrs by SRB assay; type: functional; conditions: Leukemia cell; for CC50: read-out: LC50 (the source's name)
In short: (§4)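 Follow-up NCI panel testing over a 5-log dose range for each cell line. GI50, TGI and LC50 were monitored, with 5-fluorouracil run as the positive control. Values are grouped by tumour subpanel.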

Cancer cell lines [10] = assay: Potency index, ratio of 5-fluorouracil GI50 to compound GI50 for human breast cancer cells; type: functional; in short: as §1
[11] = Growth inhibition of human OVCAR3 cells at 10 uM after 48 hrs by SRB assay relative to control; type: functional; conditions: OVCAR-3, 48 h, read-out: GI; in short: as §2
[12] = Growth inhibition of human NCI-322M cells at 10 uM after 48 hrs by SRB assay relative to control; type: functional; conditions: read-out: GI; in short: as §2
Leukemia cell = assay: Potency index, ratio of 5-fluorouracil GI50 to compound GI50 for human leukemia cells; type: functional; in short: as §1
[13] = Growth inhibition of human UACC257 cells at 10 uM after 48 hrs by SRB assay relative to control; type: functional; conditions: UACC-257, 48 h, read-out: GI; in short: as §3
Dihydrofolate reductase = target: T1, Dihydrofolate reductase (Bos taurus, UniProt P00376); assay: Inhibition of bovine liver DHFR preincubated for 2 mins followed by addition of FH2 as substrate and NADPH
T1 sequence (P00376 whole entry): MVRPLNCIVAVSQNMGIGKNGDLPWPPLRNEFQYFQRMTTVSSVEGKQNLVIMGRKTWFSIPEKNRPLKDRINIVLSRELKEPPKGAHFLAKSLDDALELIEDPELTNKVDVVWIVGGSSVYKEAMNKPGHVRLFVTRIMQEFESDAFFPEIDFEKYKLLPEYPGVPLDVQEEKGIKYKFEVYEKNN

Melanoma cell = assay: Potency index, ratio of 5-fluorouracil GI50 to compound GI50 for human melanoma cells; type: functional; in short: as §1
[14] = Growth inhibition of human MCF7 cells at 10 uM after 48 hrs by SRB assay relative to control; type: functional; conditions: MCF7, 48 h, read-out: GI; in short: as §2
[15] = Growth inhibition of human KM12 cells at 10 uM after 48 hrs by SRB assay relative to control; type: functional; conditions: KM12, 48 h, read-out: GI; in short: as §2
[16] = Growth inhibition of human M14 cells at 10 uM after 48 hrs by SRB assay relative to control; type: functional; conditions: M14, 48 h, read-out: GI; in short: as §2
[17] = Growth inhibition of human IGROV1 cells at 10 uM after 48 hrs by SRB assay relative to control; type: functional; conditions: IGROV-1, 48 h, read-out: GI; in short: as §2
[18] = Growth inhibition of human RPMI8226 cells at 10 uM after 48 hrs by SRB assay relative to control; type: functional; conditions: RPMI-8226, 48 h, read-out: GI; in short: as §2
[19] = Growth inhibition of human ACHN cells at 10 uM after 48 hrs by SRB assay relative to control; type: functional; conditions: read-out: GI; in short: as §2
[20] = Growth inhibition of human SKOV3 cells at 10 uM after 48 hrs by SRB assay relative to control; type: functional; conditions: SK-OV-3, 48 h, read-out: GI; in short: as §3
[21] = Growth inhibition of human COLO205 cells at 10 uM after 48 hrs by SRB assay relative to control; type: functional; conditions: COLO 205, 48 h, read-out: GI; in short: as §2
[22] = Growth inhibition of human prostate cancer cells after 48 hrs by SRB assay; type: functional; conditions: Cancer cell lines; in short: as §4
Cancer cell lines [23] = assay: Potency index, ratio of 5-fluorouracil GI50 to compound GI50 for human CNS cancer cells; type: functional; in short: as §1
[24] = Growth inhibition of human SR cells at 10 uM after 48 hrs by SRB assay relative to control; type: functional; conditions: read-out: GI; in short: as §3
[25] = Growth inhibition of human SF295 cells at 10 uM after 48 hrs by SRB assay relative to control; type: functional; conditions: SF-295, 48 h, read-out: GI; in short: as §2
[26] = Growth inhibition of human HCT15 cells at 10 uM after 48 hrs by SRB assay relative to control; type: functional; conditions: HCT-15, 48 h, read-out: GI; in short: as §2
[27] = Growth inhibition of human MALME-3M cells at 10 uM after 48 hrs by SRB assay relative to control; type: functional; conditions: read-out: GI; in short: as §2
[28] = Growth inhibition of human A498 cells at 10 uM after 48 hrs by SRB assay relative to control; type: functional; conditions: A498, 48 h, read-out: GI; in short: as §2
[29] = Growth inhibition of human SK-MEL-5 cells at 10 uM after 48 hrs by SRB assay relative to control; type: functional; conditions: SK-MEL-5, 48 h, read-out: GI; in short: as §3

SMILES | RatioGI50 (Cancer cell lines [1]) | inhibition of growth at 10 µM [2] [%] | inhibition of growth at 10 µM [3] [%] | inhibition of growth at 10 µM [4] [%] | inhibition of growth at 10 µM [5] [%] | RatioGI50 (Cancer cell lines [6]) | inhibition of growth at 10 µM [7] [%] | GI50 [8] [µM] | LC50 (lethal concentration, 50% net cell kill) [8] [µM] | TGI [8] [µM] | GI50 [9] [µM] | TGI [9] [µM] | CC50 [9] [µM] | RatioGI50 (Cancer cell lines [10]) | inhibition of growth at 10 µM [12] [%] | RatioGI50 (Leukemia cell) | inhibition of growth at 10 µM [13] [%] | IC50 (Dihydrofolate reductase) [µM] | RatioGI50 (Melanoma cell) | inhibition of growth at 10 µM [14] [%] | other results
COc1cc2nc(SCc3cc(OC)c(OC)c(OC)c3)n(Cc3ccccc3)c(=O)c2cc1OC | 2 - 10 | 55.8 | 62.2 | 51.2 | 59.2 | 2 - 10 | 66.6 | 3.4 | 80.6 | 24.5 | 1.9 | > 100 | > 100 | 2 - 10 | 54.6 | 2 - 10 | 36.7 | 2 | 2 - 10 | 89.9 | inhibition of growth at 10 µM [11]: 93.8%; inhibition of growth at 10 µM [15]: 84.6%; inhibition of growth at 10 µM [16]: 85.2%; inhibition of growth at 10 µM [17]: 60.8%; inhibition of growth at 10 µM [18]: 45.3%; inhibition of growth at 10 µM [19]: 60.8%; inhibition of growth at 10 µM [20]: 70.2%; inhibition of growth at 10 µM [21]: 92.6%; GI50 [22]: 4 µM; LC50 (concentration killing 50% of cells) [22]: > 100 µM; TGI [22]: > 100 µM; RatioGI50 (Cancer cell lines [23]): 2 - 10; inhibition of growth at 10 µM [24]: 93.8%; inhibition of growth at 10 µM [25]: 80.3%; inhibition of growth at 10 µM [26]: 79.9%; inhibition of growth at 10 µM [27]: 78.1%
COc1cc(CSc2nc3ccc(C)cc3c(=O)n2Cc2ccccc2)cc(OC)c1OC | 10 | 46.9 | 48.5 | 54.1 | 57 | 10 | 74.2 | 3.5 | 81.9 | 46.7 | 2.4 | 85.2 | > 100 | 10 | 53.8 | 10 | 52.6 | 1 | 10 | 82 | inhibition of growth at 10 µM [28]: 93%; inhibition of growth at 10 µM [29]: 82.2%; inhibition of growth at 10 µM [15]: 74.7%; inhibition of growth at 10 µM [16]: 64.4%; inhibition of growth at 10 µM [17]: 75.7%; inhibition of growth at 10 µM [18]: 46%; inhibition of growth at 10 µM [19]: 53.3%; inhibition of growth at 10 µM [20]: 76.1%; GI50 [22]: 2.9 µM; LC50 (concentration killing 50% of cells) [22]: > 100 µM; TGI [22]: 60.2 µM; RatioGI50 (Cancer cell lines [23]): 10; inhibition of growth at 10 µM [24]: 82%; inhibition of growth at 10 µM [25]: 69%; inhibition of growth at 10 µM [26]: 70.8%; inhibition of growth at 10 µM [27]: 70%
